In ChEMBL document CHEMBL1123153, “Synthesis and antitumor and antiviral properties of 5-alkyl-2'-deoxyuridines, 3',5'-cyclic monophosphates, and neutral cyclic triesters” (1986) one finds MIC50 and IC50 data, which are given here for seven compounds.

Converted amounts (≈) assume the structure as drawn.

Format in all cases: functional
Assay [1] relates to Human alphaherpesvirus 1. Description: Antiviral activity against Herpes Simplex Virus-1 (McIntyre).
The subject of assay [2] is Human alphaherpesvirus 2. Description: Antiviral activity against Herpes Simplex Virus-2(G).
Assay [3] has as its system Human alphaherpesvirus 1. Description: Antiviral activity against Herpes Simplex Virus-1(F).
Assay [4] relates to Human alphaherpesvirus 2. Description: Antiviral activity against Herpes Simplex Virus-2(Lyons).
The subject of assay [5] is Raji. The assay can be described thus: Cytostatic activity against proliferation of Raji/0 cells. The settings on record: Homo sapiens, read-out: ID50 (the source's name).
For another assay, the system named is Vaccinia virus. Description: Antiviral activity against vaccinia virus. Conditions: Orthopoxvirus vaccinia.
Assay [6] concerns Raji. Description: Cytostatic activity against proliferation of Raji/TK cells. Conditions: Homo sapiens, read-out: ID50 (the source's name).
Assay [7] deals with Human alphaherpesvirus 2. The assay can be described thus: Antiviral activity against Herpes Simplex Virus-2(196).
Assay [8] relates to Human alphaherpesvirus 1. The assay can be described thus: Antiviral activity against Herpes Simplex Virus-1(KOS).
For assay [9], the system named is L1210. The assay can be described thus: Cytostatic activity against proliferation of L1210/0 cells. Conditions: Mus musculus, read-out: ID50 (the source's name). Summed up: (§1)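 Murine leukemia L1210 cells: parental L1210/0 and L1210/BdUrd, a thymidine-kinase-deficient mutant selected from L1210/0 by growth in the presence of 260 µg/mL 5-bromo-2'-deoxyuridine. Value is the dose inhibiting tumor cell proliferation by 50% (ID50).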

For assay [10], the system named is L1210. Description: Cytostatic activity against proliferation of L1210/BdU cells. The settings on record: Mus musculus, read-out: ID50 (the source's name). Summed up:
as §1

The test system of assay [11] is Vesicular stomatitis virus. The assay can be described thus: Antiviral activity against vesicular stomatitis virus.

`CCCc1cn([C@H]2C[C@H](O)[C@@H](CO)O2)c(=O)[nH]c1=O`: the MIC50 with Human alphaherpesvirus 1 [1] was found to be 2 µg/mL (≈ 7.4 µM); against Human alphaherpesvirus 2 [2] it was 10 µg/mL (≈ 37 µM); against Human alphaherpesvirus 1 [3], 7 µg/mL (≈ 25.9 µM); in the assay on Human alphaherpesvirus 2 [4], 7 µg/mL (≈ 25.9 µM); against Vaccinia virus, 200 µg/mL (≈ 740 µM); in the assay on Human alphaherpesvirus 2 [7], 40 µg/mL (≈ 148 µM). Besides, the MIC50 against Human alphaherpesvirus 1 [8] is 2 µg/mL (≈ 7.4 µM); in assay [11], greater than 200 µg/mL. Besides, the IC50 with Raji [5], in the assay with Raji [6], with L1210 [9] and in the assay on L1210 [10] was greater than 500 µg/mL throughout.

`CCCCCCc1cn([C@H]2C[C@H](O)[C@@H](CO)O2)c(=O)[nH]c1=O`: the MIC50 with Human alphaherpesvirus 1 [1] is 300 µg/mL (≈ 960 µM); against Human alphaherpesvirus 2 [2] it was 400 µg/mL (≈ 1280 µM); with Human alphaherpesvirus 1 [3], greater than 400 µg/mL; with Human alphaherpesvirus 2 [4], 300 µg/mL (≈ 960 µM); with Vaccinia virus it was 300 µg/mL (≈ 960 µM); against Human alphaherpesvirus 1 [8] it was greater than 400 µg/mL. Besides, the IC50 in the assay with Raji [5] worked out at 151 µg/mL (≈ 483 µM); in the assay with Raji [6], 173 µg/mL (≈ 554 µM); in the assay with L1210 [9] it was 172 µg/mL (≈ 551 µM); in the assay with L1210 [10] it was 195 µg/mL (≈ 624 µM).

In the case of `CCCCCCc1cn([C@H]2C[C@@H]3OP(=O)(O)OC[C@H]3O2)c(=O)[nH]c1=O.N`, the MIC50 with Human alphaherpesvirus 1 [1] was greater than 400 µg/mL; with Human alphaherpesvirus 2 [2] it was greater than 400 µg/mL; against Human alphaherpesvirus 1 [3], greater than 400 µg/mL; against Human alphaherpesvirus 2 [4], 300 µg/mL; in the assay on Vaccinia virus, greater than 400 µg/mL; in the assay on Human alphaherpesvirus 2 [7], greater than 400 µg/mL. Moreover, the MIC50 (in the assay on Human alphaherpesvirus 1 [8]; in [11]) was greater than 400 µg/mL throughout. Also, the IC50 in the assay on Raji [5], in the assay with Raji [6], with L1210 [9] and with L1210 [10] was greater than 500 µg/mL in each case.

On to `CCCCc1cn([C@H]2C[C@@H]3OP(=O)(O)OC[C@H]3O2)c(=O)[nH]c1=O.N`, for which the MIC50 with Human alphaherpesvirus 1 [1] was greater than 400 µg/mL; with Human alphaherpesvirus 2 [2] it was greater than 400 µg/mL; against Human alphaherpesvirus 1 [3], greater than 400 µg/mL; in the assay with Human alphaherpesvirus 2 [4], 300 µg/mL; in the assay with Vaccinia virus, 300 µg/mL; against Human alphaherpesvirus 2 [7], greater than 400 µg/mL. Besides, the MIC50 (in the assay with Human alphaherpesvirus 1 [8]; in assay [11]) was greater than 400 µg/mL each time. Moreover, the IC50 in the assay on Raji [5] came out at 82 µg/mL; in the assay with Raji [6] it was 165 µg/mL; with L1210 [9], 28.4 µg/mL; in the assay with L1210 [10], 33.5 µg/mL.

In the case of `CCCCCc1cn([C@H]2C[C@@H]3OP(=O)(O)OC[C@H]3O2)c(=O)[nH]c1=O.N`, the MIC50 with Human alphaherpesvirus 1 [1], against Human alphaherpesvirus 2 [2], with Human alphaherpesvirus 1 [3], in the assay on Human alphaherpesvirus 2 [4], against Vaccinia virus and with Human alphaherpesvirus 2 [7] was greater than 400 µg/mL each time. Also, the MIC50 (against Human alphaherpesvirus 1 [8]; in assay [11]) was greater than 400 µg/mL each time. Besides, the IC50 in the assay on Raji [5], in the assay on Raji [6], in the assay on L1210 [9] and in the assay on L1210 [10] was greater than 500 µg/mL each time.

Turning to `CCCCc1cn([C@H]2C[C@H](O)[C@@H](CO)O2)c(=O)[nH]c1=O`, the MIC50 in the assay on Human alphaherpesvirus 1 [1] is 20 µg/mL (≈ 70.3 µM); in the assay with Human alphaherpesvirus 2 [2], 150 µg/mL (≈ 528 µM); in the assay on Human alphaherpesvirus 1 [3], 70 µg/mL (≈ 246 µM); against Human alphaherpesvirus 2 [4], 20 µg/mL (≈ 70.3 µM); against Vaccinia virus, 300 µg/mL (≈ 1060 µM); in the assay on Human alphaherpesvirus 2 [7], greater than 400 µg/mL. The MIC50 was 20 µg/mL (≈ 70.3 µM) with Human alphaherpesvirus 1 [8] and greater than 400 µg/mL in assay [11]. In addition, the IC50 in the assay on Raji [5], in the assay on Raji [6], in the assay with L1210 [9] and with L1210 [10] was greater than 500 µg/mL each time.

Regarding `CCc1cn([C@H]2C[C@@H]3OP(=O)(O)OC[C@H]3O2)c(=O)[nH]c1=O.N`, the MIC50 in the assay with Human alphaherpesvirus 1 [1] worked out at 70 µg/mL; in the assay on Human alphaherpesvirus 2 [2], 10 µg/mL; against Human alphaherpesvirus 1 [3], 70 µg/mL; against Human alphaherpesvirus 2 [4], 7 µg/mL; against Vaccinia virus, 70 µg/mL; in the assay with Human alphaherpesvirus 2 [7], 150 µg/mL. Also, the MIC50 was 70 µg/mL against Human alphaherpesvirus 1 [8] and greater than 400 µg/mL in [11]. The IC50 with Raji [5] was 60 µg/mL; in the assay with Raji [6], greater than 500 µg/mL; with L1210 [9], 55 µg/mL; with L1210 [10], greater than 500 µg/mL.
